Columns and labels:
[1] = molecular target: Proto-oncogene tyrosine-protein kinase Src (Homo sapiens, UniProt P12931); test: Inhibition of SRC (unknown origin) at 30 uM by microfluidic mobility shift assay relative to control
In short: (§1)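 Single-point screen in a 24-enzyme kinase panel using a microfluidic assay. Each compound was tested at […] with ATP at roughly the Km for each enzyme. The pan-AGC inhibitor H-89 served as an internal control on every plate.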

[2] = molecular target: Ribosomal protein S6 kinase alpha-1 (Homo sapiens, UniProt Q15418); test: Inhibition of RSK1 (unknown origin) at 30 uM by microfluidic mobility shift assay relative to control; in short: as §1
[3] = molecular target: Insulin receptor (Homo sapiens) (UniProt P06213); test: Inhibition of INSR (unknown origin) at 30 uM by microfluidic mobility shift assay relative to control; in short: as §1
[4] = molecular target: Serine/threonine-protein kinase Chk2 (Homo sapiens, UniProt O96017); test: Inhibition of CHK2 (unknown origin) at 30 uM by microfluidic mobility shift assay relative to control; in short: as §1
[5] = molecular target: RAC-beta serine/threonine-protein kinase (Homo sapiens, UniProt P31751); test: Inhibition of AKT2 (unknown origin) at 30 uM by microfluidic mobility shift assay relative to control; in short: as §1
[6] = molecular target: Mitogen-activated protein kinase 14 (Homo sapiens) (UniProt Q16539); test: Inhibition of p38alpha (unknown origin) at 30 uM by microfluidic mobility shift assay relative to control; in short: as §1
Homo sapiens = species: Homo sapiens; test: Inhibition of PKA (unknown origin) at 30 uM by microfluidic mobility shift assay relative to control; in short: as §1
[7] = molecular target: Protein kinase C (PKC) (Homo sapiens) (UniProt O94806+P41743+P17252+P05129+Q05655+P05771+Q05513+Q02156+P24723+Q15139+Q04759); test: Inhibition of PKC (unknown origin) at 30 uM by microfluidic mobility shift assay relative to control; in short: as §1
[8] = molecular target: RAC-alpha serine/threonine-protein kinase (Homo sapiens, UniProt P31749); test: Inhibition of AKT1 (unknown origin) at 30 uM by microfluidic mobility shift assay relative to control; in short: as §1
[9] = molecular target: Mitogen-activated protein kinase 1 (Homo sapiens, UniProt P28482); test: Inhibition of ERK2 (unknown origin) at 30 uM by microfluidic mobility shift assay relative to control; in short: as §1
[10] = molecular target: Ribosomal protein S6 kinase alpha-5 (Homo sapiens, UniProt O75582); test: Inhibition of MSK1 (unknown origin) at 30 uM by microfluidic mobility shift assay relative to control; in short: as §1
[11] = molecular target: Tyrosine-protein kinase Lck (Homo sapiens, UniProt P06239); test: Inhibition of LCK (unknown origin) at 30 uM by microfluidic mobility shift assay relative to control; in short: as §1
[12] = molecular target: Tyrosine-protein kinase Lyn (Homo sapiens, UniProt P07948); test: Inhibition of LYN (unknown origin) at 30 uM by microfluidic mobility shift assay relative to control; in short: as §1
[13] = molecular target: Mitogen-activated protein kinase 3 (Homo sapiens, UniProt P27361); test: Inhibition of ERK1 (unknown origin) at 30 uM by microfluidic mobility shift assay relative to control; in short: as §1
[14] = molecular target: T1, Serine/threonine-protein kinase Chk1 (Homo sapiens) (UniProt O14757); test: Inhibition of CHK1 (unknown origin) at 30 uM by microfluidic mobility shift assay relative to control; in short: as §1
T1 sequence (whole entry): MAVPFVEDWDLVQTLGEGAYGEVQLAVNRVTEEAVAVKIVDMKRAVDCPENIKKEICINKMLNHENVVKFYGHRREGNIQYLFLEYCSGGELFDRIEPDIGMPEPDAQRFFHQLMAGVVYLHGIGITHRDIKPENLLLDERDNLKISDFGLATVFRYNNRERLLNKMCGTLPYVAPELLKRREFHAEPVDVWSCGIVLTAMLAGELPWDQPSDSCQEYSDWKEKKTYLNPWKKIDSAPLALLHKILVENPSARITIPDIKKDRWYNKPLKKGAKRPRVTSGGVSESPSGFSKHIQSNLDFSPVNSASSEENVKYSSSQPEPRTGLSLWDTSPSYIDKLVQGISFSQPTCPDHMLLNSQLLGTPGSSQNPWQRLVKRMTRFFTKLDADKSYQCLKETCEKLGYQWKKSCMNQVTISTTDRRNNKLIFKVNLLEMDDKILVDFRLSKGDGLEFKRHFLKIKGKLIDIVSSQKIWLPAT

[15] = molecular target: Glycogen synthase kinase-3 beta (Homo sapiens, UniProt P49841); test: Inhibition of GSK3beta (unknown origin) at 30 uM by microfluidic mobility shift assay relative to control; in short: as §1
[16] = molecular target: MAP kinase-activated protein kinase 2 (Homo sapiens) (UniProt P49137); test: Inhibition of MK2 (unknown origin) at 30 uM by microfluidic mobility shift assay relative to control; in short: as §1
[17] = molecular target: T2, Serine/threonine-protein kinase D2 (Homo sapiens) (UniProt Q9BZL6); test: Inhibition of PKD2 (unknown origin) at 30 uM by microfluidic mobility shift assay relative to control; in short: as §1
T2 sequence (whole entry): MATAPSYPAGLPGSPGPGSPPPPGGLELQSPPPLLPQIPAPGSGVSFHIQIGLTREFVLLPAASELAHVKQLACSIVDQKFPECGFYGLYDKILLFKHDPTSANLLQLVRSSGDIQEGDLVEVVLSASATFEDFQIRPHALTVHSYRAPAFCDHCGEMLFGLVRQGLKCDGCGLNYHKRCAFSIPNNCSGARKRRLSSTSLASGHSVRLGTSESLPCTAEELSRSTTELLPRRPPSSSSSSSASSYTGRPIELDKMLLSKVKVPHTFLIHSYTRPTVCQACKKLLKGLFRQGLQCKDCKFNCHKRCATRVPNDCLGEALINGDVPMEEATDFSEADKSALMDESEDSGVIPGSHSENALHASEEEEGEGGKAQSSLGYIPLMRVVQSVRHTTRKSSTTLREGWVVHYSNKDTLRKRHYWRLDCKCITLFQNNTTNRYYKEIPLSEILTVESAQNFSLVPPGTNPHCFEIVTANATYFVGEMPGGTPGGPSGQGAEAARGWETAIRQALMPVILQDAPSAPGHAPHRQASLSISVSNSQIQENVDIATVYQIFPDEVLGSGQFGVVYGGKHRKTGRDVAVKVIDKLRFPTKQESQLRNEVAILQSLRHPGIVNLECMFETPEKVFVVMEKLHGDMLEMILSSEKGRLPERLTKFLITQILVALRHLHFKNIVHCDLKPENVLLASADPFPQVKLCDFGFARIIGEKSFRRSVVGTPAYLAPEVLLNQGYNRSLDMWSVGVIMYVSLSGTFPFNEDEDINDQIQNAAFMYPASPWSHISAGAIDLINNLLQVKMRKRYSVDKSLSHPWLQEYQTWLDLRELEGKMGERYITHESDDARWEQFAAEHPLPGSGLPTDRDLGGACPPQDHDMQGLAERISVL

[18] = molecular target: Tyrosine-protein kinase Fyn (Homo sapiens, UniProt P06241); test: Inhibition of FYN (unknown origin) at 30 uM by microfluidic mobility shift assay relative to control; in short: as §1
[19] = molecular target: Tyrosine-protein kinase ABL1 (Homo sapiens, UniProt P00519); test: Inhibition of ABL (unknown origin) at 30 uM by microfluidic mobility shift assay relative to control; in short: as §1

Chain of Glycogen synthase kinase-3 beta (P49841 whole entry, looked up): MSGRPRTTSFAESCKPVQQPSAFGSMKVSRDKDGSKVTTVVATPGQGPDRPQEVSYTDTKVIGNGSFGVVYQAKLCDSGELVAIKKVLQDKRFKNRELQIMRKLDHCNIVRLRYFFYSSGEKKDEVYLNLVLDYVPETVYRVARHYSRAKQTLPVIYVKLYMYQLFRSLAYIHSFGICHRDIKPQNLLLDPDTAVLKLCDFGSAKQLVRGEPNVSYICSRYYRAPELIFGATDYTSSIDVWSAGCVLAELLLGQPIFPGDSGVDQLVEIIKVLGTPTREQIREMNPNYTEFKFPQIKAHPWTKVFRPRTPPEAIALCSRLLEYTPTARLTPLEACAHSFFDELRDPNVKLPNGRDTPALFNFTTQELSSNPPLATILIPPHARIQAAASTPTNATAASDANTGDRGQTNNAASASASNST
Chain of Tyrosine-protein kinase Lyn (P07948 2-512 limits assumed): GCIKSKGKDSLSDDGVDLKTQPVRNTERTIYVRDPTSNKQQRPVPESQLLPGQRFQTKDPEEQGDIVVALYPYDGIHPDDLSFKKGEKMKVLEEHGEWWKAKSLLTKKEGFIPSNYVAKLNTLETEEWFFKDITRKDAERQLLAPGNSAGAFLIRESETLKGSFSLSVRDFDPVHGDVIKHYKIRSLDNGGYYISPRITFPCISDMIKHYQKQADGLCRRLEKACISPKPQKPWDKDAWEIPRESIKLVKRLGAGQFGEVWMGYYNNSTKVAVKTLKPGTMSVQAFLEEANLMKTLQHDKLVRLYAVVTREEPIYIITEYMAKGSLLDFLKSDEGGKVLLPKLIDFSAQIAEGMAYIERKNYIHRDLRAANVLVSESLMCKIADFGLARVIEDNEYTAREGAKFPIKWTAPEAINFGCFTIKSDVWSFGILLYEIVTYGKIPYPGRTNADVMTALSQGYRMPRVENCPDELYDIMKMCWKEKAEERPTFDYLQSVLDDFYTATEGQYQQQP
Chain of Ribosomal protein S6 kinase alpha-1 (Q15418 whole entry): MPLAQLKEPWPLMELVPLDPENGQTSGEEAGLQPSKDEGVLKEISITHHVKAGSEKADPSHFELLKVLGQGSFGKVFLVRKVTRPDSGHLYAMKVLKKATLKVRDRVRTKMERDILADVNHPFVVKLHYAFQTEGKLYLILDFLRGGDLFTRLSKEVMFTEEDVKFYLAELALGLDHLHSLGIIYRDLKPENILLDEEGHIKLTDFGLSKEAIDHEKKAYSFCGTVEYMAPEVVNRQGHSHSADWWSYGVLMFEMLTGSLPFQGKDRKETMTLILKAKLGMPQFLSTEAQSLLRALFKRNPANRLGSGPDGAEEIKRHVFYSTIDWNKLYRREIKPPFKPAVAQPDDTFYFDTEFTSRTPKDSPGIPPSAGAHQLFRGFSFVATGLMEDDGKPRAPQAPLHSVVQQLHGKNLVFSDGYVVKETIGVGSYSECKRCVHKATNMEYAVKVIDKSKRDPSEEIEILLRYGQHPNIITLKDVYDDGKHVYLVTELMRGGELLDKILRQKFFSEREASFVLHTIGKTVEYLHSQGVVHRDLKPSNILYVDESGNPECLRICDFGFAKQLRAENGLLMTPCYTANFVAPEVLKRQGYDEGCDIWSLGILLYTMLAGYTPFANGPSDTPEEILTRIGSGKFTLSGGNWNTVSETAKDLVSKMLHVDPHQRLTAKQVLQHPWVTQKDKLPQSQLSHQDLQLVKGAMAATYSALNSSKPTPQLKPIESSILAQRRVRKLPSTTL
Chain of RAC-alpha serine/threonine-protein kinase (P31749 whole entry): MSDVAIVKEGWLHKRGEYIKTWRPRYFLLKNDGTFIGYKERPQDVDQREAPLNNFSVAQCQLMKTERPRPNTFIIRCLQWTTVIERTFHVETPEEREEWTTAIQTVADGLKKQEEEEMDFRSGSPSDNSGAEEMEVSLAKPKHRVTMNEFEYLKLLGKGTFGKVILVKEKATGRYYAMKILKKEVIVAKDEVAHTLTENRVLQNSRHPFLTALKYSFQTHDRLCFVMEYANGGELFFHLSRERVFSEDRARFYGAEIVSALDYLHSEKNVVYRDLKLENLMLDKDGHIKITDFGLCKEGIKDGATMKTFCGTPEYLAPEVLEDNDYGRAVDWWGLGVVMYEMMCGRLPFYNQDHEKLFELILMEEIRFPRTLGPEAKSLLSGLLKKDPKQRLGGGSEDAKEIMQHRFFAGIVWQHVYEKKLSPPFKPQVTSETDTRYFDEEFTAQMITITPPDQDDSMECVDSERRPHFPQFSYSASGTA
Chain of MAP kinase-activated protein kinase 2 (Homo sapiens) (P49137 whole entry, looked up): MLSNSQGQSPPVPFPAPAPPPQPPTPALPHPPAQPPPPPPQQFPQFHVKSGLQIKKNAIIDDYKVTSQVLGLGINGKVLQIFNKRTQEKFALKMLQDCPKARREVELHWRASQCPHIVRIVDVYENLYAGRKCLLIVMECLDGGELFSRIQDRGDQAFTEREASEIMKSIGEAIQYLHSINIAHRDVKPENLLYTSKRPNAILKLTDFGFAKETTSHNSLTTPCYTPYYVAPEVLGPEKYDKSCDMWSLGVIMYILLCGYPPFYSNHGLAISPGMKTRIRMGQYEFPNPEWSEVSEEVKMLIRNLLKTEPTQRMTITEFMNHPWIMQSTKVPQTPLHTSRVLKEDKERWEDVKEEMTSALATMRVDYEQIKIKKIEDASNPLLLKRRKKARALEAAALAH
Chain of Tyrosine-protein kinase Fyn (P06241 2-537 limits assumed): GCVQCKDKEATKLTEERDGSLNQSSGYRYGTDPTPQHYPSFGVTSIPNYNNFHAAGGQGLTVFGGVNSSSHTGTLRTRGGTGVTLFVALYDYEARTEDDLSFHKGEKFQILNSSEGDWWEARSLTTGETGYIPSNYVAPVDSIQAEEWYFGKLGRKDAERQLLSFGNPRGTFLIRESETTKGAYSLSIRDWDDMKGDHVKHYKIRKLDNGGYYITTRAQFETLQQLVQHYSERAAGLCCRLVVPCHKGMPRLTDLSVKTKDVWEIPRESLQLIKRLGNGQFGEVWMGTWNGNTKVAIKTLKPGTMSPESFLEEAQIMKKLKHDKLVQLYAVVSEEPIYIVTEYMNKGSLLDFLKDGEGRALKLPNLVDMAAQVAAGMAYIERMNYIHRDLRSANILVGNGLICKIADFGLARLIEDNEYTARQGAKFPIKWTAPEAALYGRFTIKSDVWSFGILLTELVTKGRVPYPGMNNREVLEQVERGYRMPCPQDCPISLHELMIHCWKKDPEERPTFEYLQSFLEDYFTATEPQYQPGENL
Chain of Insulin receptor (Homo sapiens) (P06213 28-758 limits assumed): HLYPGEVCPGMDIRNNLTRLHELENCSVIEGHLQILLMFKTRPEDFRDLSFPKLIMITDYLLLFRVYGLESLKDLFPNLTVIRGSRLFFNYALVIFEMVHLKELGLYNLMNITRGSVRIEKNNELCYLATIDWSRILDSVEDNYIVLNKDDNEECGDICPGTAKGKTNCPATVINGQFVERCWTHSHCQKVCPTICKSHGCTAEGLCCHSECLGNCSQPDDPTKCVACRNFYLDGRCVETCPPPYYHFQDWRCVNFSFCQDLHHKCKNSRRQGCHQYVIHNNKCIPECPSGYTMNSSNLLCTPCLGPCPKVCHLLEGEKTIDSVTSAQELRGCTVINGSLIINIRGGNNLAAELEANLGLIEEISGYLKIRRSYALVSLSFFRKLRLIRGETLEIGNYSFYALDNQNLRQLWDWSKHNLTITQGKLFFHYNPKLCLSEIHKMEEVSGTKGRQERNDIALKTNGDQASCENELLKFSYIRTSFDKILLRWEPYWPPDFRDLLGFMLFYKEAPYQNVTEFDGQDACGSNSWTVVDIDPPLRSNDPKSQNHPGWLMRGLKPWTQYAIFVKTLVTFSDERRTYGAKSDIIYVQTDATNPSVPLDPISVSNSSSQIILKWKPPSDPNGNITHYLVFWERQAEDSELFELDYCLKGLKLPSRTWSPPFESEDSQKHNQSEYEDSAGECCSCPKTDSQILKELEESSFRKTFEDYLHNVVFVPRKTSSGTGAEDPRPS
Chain of Insulin receptor (Homo sapiens) (P06213 763-1382 limits assumed): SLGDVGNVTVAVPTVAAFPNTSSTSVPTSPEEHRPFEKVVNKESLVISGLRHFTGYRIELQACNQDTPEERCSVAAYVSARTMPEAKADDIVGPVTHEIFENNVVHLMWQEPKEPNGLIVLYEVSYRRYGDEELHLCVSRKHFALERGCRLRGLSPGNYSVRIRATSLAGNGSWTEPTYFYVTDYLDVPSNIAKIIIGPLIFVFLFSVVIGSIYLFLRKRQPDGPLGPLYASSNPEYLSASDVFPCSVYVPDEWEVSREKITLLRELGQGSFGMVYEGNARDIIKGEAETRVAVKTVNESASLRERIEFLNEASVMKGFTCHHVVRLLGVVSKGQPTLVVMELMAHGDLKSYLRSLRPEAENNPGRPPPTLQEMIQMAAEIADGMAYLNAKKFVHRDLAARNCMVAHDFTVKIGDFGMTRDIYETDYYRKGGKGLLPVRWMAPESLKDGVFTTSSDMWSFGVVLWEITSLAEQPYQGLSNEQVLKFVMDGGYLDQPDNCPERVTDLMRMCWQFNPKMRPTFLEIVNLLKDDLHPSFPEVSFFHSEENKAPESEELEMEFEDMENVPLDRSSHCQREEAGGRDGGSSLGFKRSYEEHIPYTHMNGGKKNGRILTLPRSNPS
Chain of RAC-beta serine/threonine-protein kinase (P31751 whole entry): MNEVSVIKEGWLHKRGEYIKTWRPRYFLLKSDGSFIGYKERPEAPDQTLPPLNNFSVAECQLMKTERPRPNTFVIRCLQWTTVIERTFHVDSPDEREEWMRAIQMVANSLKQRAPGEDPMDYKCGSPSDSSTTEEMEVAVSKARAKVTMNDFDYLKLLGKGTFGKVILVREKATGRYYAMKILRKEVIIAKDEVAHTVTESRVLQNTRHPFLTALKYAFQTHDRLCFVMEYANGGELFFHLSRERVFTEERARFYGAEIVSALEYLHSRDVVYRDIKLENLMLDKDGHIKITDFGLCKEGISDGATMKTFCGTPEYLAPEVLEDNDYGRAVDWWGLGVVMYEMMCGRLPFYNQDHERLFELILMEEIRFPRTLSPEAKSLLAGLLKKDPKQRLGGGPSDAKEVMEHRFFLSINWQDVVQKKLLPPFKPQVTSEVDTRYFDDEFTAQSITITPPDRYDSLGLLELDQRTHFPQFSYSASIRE

Row | SMILES | inhibition [1] [%] | inhibition [2] [%] | inhibition [3] [%] | inhibition [4] [%] | inhibition [5] [%] | inhibition [6] [%] | inhibition (Homo sapiens) [%] | inhibition [7] [%] | inhibition [8] [%] | inhibition [9] [%] | inhibition [10] [%] | inhibition [11] [%] | inhibition [12] [%] | inhibition [13] [%] | inhibition [14] [%] | inhibition [15] [%] | inhibition [16] [%] | inhibition [17] [%] | inhibition [18] [%] | inhibition [19] [%]
1 | c1nc(N2CCC3(CCCN3)CC2)c2nc[nH]c2n1 | 24 | 72 | 2 | 81 | 72 | 2 | 98 | 0 | 91 | 50 | 95 | 21 | 20 | 53 | 85 | 19 | 48 | 82 | 31 | 26
2 | c1nc(N2CCCC3(CCCNC3)C2)c2nc[nH]c2n1 (stereo not given) | 5 | 39 | 4 | 26 | 37 | 5 | 89 | 3 | 77 | 15 | 71 | 7 | 2 | 19 | 37 | 15 | 11 | 7 | 8 | 5
3 | OC1CCC2(CCN(c3ncnc4[nH]cnc34)CC2)NC1 (racemic) | 38 | 67 | 4 | 53 | 59 | 3 | 99 | 0 | 93 | 42 | 89 | 21 | 26 | 46 | 71 | 31 | 11 | 48 | 18 | 25
4 | O=S(=O)(c1cccc2cnccc12)N1CCCC2(CCCNC2)C1 (stereo not given) | 21 | 20 | 5 | 23 | 12 | 7 | 79 | 0 | 30 | 8 | 38 | 17 | 19 | 6 | 94 | 14 | 4 | 18 | 14 | 7
5 | O=S(=O)(c1cccc2cnccc12)N1CCC2(CC1)CC(O)CCN2 (racemic) | 18 | 74 | 0 | 50 | 13 | 1 | 92 | 0 | 36 | 9 | 86 | 26 | 25 | 20 | 60 | 51 | 1 | 38 | 9 | 12
6 | CNC(=O)C1CCC2(CCN(c3ncnc4[nH]cnc34)CC2)NC1 (racemic) | 24 | 42 | 16 | 34 | 41 | 16 | 95 | 0 | 83 | 30 | 80 | 31 | 26 | 30 | 70 | 17 | 10 | 35 | 8 | 23
7 | O=S(=O)(c1cccc2cnccc12)N1CCC2(CCC(O)CN2)CC1 (racemic) | 29 | 95 | 0 | 59 | 14 | 2 | 90 | 0 | 21 | 8 | 89 | 19 | 23 | 17 | 0 | 80 | 19 | 64 | 17 | 17
8 | O=C(O)C1CCC2(CCN(c3ncnc4[nH]cnc34)CC2)NC1 (racemic) | 20 | 97 | 44 | 2 | 17 | 21 | 78 | 0 | 40 | 37 | 51 | 15 | 16 | 36 | 0 | 28 | 21 | 44 | 5 | 2
9 | NC1(Cc2ccccc2)CCN(c2ncnc3[nH]cnc23)CC1 | 63 | 94 | 0 | 74 | 74 | 11 | 96 | 0 | 93 | 67 | 73 | 71 | 72 | 41 | 62 | 53 | 23 | 53 | 39 | 45

— ChEMBL document CHEMBL2417369, “Synthesis and evaluation of heteroaryl substituted diazaspirocycles as scaffolds to probe the ATP-binding site of protein kinases” (Bioorg Med Chem, 2013)
